19 compounds from ChEMBL document CHEMBL3120063, “Identification of chromomoric acid C-I as an Nrf2 activator in Chromolaena odorata” (J Nat Prod, 2014) can be followed below.

pIC50: −log10 of the molar value. Activity calls are given as the source filed them. No cut-off for these calls is given here.

The subject of one data set is HEK293. Kind of data set: Inhibition of NF-kappaB (unknown origin) expressed in HEK293 cells co-expressing luc gene at 30 uM after 30 mins by luciferase reporter gene assay. The data set is classed as cell-based. As to conditions: Homo sapiens. The procedure, abridged: (§1)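 HEK293/NF-κB-luc cells were stained 1 h with 2 μM Cell Tracker Green CMFDA, seeded at 4×10⁴ cells/well overnight, and pretreated 30 min with compound, 0.1% DMSO, or 5 μM parthenolide (positive control). They were then stimulated with 2 ng/mL TNF-α for 4 h and lysed; luminescence (NF-κB) and fluorescence (cell count) were read. n = 3.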

For data set [1], the target named is T1, Nuclear factor erythroid 2-related factor 2 (Homo sapiens) (UniProt Q16236).
T1 sequence (whole entry): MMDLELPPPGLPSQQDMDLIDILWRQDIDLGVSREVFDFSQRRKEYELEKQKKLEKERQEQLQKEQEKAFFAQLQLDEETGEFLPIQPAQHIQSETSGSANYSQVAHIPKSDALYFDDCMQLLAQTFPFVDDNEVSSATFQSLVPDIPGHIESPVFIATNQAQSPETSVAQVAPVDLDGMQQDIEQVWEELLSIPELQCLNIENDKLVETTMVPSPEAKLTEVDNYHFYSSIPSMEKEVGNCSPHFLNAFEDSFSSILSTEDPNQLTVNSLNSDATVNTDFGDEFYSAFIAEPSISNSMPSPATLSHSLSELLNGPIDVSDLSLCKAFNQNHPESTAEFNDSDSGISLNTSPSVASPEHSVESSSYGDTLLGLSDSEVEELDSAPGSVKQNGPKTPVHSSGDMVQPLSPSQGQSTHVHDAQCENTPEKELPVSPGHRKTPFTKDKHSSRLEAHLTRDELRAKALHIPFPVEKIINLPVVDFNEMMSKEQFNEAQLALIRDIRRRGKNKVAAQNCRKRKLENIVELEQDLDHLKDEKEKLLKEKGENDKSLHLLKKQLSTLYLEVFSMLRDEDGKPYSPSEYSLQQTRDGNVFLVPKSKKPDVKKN
Kind of data set: Activation of Nrf2 (unknown origin) expressed in CHO-ARE luc cells at 10 to 30 uM after 18 hrs by luciferase reporter gene assay. The data set is classed as cell-based. The essentials:
(§2)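 CHO-ARE-Luc cells, kept in DMEM with 10% FCS, 2 mM glutamine and 4 μg/mL puromycin, were exposed to test agents for 18 h. 0.1% DMSO served as vehicle and 100 nM CDDO-IM as positive control. Luciferase was normalized to cell count (Cell Tracker Green CMFDA) and expressed as fold of DMSO control. Three independent experiments, means + SD. CD = concentration doubling the vehicle response.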
(A reporter such as luciferase makes a cellular process visible.)

Data set [2] has as its target T1, Nuclear factor erythroid 2-related factor 2 (Homo sapiens). The experiment in a line: Activation of Nrf2 in human VSMC assessed as induction of HO-1 expression at 3 uM after 18 hrs by immunoblotting analysis. The procedure, abridged:
(§3)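 MEF (WT and isogenic Nrf2−/−) or VSMC were seeded at (3–4) × 10⁵ cells/well and treated next day with 0.1% DMSO or compound for 18 h. Total lysates were run on SDS-PAGE and immunoblotted for HO-1, with actin as loading control. HO-1/actin by densitometry relative to vehicle (set at 1). Three independent experiments.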

Data set [3] shares this target. The experiment in a line: Activation of Nrf2 (unknown origin) expressed in CHO-ARE-Luc cells after 18 hrs by luciferase reporter gene assay in presence of GSH. The data set is classed as cell-based. The procedure, abridged: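 ARE-luciferase assay in CHO-ARE-Luc cells with the medium supplemented with 2 mM glutathione before compound addition. Luciferase read 18 h later, normalized to cell count and given as fold of 0.1% DMSO control. CDDO-IM 100 nM as positive control. Three independent experiments.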

A short description of data set [4]: Inhibition of NF-kappaB (unknown origin) expressed in HEK293 cells co-expressing luc gene after 30 mins by luciferase reporter gene assay. The data set is classed as cell-based. As to conditions: Homo sapiens, HEK293, 0.5 h. The procedure, abridged: as §1
Data set [5] concerns VSMC. The experiment in a line: Antiproliferative activity against human VSMC assessed as inhibition of PDGF-induced cell proliferation at 5 uM incubated for 30 mins prior to PDGF challenge measured after 48 hrs by resazurin-mediated fluorescence assay in presence of protoporphyrin 9. The data set is classed as functional. The essentials: (§4)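 Quiescent (serum-starved) VSMC were pretreated 30 min with 0.1% DMSO, compound, or 10 μM tin protoporphyrin IX (HO-1 inhibitor) as indicated, then stimulated 48 h with 20 ng/mL PDGF. After a PBS wash, cells were given 10 μg/mL resazurin in serum-free medium for 45 min; resorufin fluorescence read at ex 535/em 590 nm. Three independent experiments.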

A short description of data set [6]: Cytotoxicity against human VSMC at 2 to 5 uM after 48 hrs by LDH assay. The essentials: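 Quiescent VSMC were treated with compound for 48 h. LDH release, measured with a nonradioactive CytoTox kit, was taken as readout of membrane integrity. Three independent experiments, 0.1% DMSO vehicle.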
Data set [7] concerns the target T2, Nuclear factor erythroid 2-related factor 2 (Mus musculus) (UniProt Q60795).
T2 sequence (whole entry): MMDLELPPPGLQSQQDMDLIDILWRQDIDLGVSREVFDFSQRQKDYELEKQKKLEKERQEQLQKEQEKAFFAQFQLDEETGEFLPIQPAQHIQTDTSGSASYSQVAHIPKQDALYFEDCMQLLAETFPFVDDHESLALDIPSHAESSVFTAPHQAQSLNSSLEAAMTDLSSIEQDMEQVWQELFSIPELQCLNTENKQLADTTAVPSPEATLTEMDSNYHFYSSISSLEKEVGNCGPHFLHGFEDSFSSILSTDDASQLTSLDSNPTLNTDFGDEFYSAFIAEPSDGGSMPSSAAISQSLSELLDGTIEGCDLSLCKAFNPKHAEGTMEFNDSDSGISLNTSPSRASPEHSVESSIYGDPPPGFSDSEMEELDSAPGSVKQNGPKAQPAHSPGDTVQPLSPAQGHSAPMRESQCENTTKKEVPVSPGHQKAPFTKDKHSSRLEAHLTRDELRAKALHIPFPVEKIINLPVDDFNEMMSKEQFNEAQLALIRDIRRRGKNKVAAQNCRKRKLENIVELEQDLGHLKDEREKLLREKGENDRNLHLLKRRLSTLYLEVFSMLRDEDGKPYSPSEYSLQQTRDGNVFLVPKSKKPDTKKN
Kind of data set: Activation of Nrf2 in wild type mouse embryonic fibroblasts assessed as induction of HO-1expression after 18 hrs by immunoblotting analysis. The essentials:
as §3
Background: Immunoblotting shows a protein as a band on a membrane.

The target of data set [8] is T1, Nuclear factor erythroid 2-related factor 2 (Homo sapiens). Kind of data set: Activation of Nrf2 (unknown origin) expressed in CHO-ARE luc cells at 10 uM after 18 hrs by luciferase reporter gene assay. The data set is classed as cell-based. The essentials:
as §2

Data set [9] deals with T2, Nuclear factor erythroid 2-related factor 2 (Mus musculus). The experiment in a line: Activation of Nrf2 in mouse Nrf2 deficient embryonic fibroblasts assessed as induction of HO-1expression at 10 uM after 18 hrs by immunoblotting analysis. The essentials: as §3
Data set [10] addresses T1, Nuclear factor erythroid 2-related factor 2 (Homo sapiens). Kind of data set: Activation of Nrf2 (unknown origin) expressed in CHO-ARE luc cells at 5.2 uM after 18 hrs by luciferase reporter gene assay relative to vehicle-treated control. The data set is classed as cell-based. The procedure, abridged:
as §2

The test system of data set [11] is VSMC. The experiment in a line: Antiproliferative activity against human VSMC assessed as inhibition of PDGF-induced cell proliferation at 2 to 5 uM incubated for 30 mins prior to PDGF challenge measured after 48 hrs by resazurin-mediated fluorescence assay. The class given is functional. The procedure, abridged: as §4
For orientation: Alamar Blue is a resazurin reagent that responds to reducing activity.

Data set [12] deals with T1, Nuclear factor erythroid 2-related factor 2 (Homo sapiens). The experiment in a line: Activation of Nrf2 (unknown origin) expressed in CHO-ARE-Luc cells after 18 hrs by luciferase reporter gene assay. The data set is classed as cell-based. The procedure, abridged: as §2

What is called pIC50 is the negative decadic logarithm of the IC50, by convention in mol/L. A lower pIC50 goes with a high IC50.

Regarding `CC/C=C\CC1C(=O)C=C/C1=C/CCCCCCC(=O)O` (stereo not drawn), in the data set on HEK293, the inhibition entry is “Active”.

For the compound `COc1cc(O)c2c(c1)O[C@H](c1ccc(O)cc1)[C@@H](O)C2=O`, the result in [1] was inactive.

Consider `COc1ccc([C@@H]2CC(=O)c3c(O)cc(O)cc3O2)cc1O`, for which the result in data set [1] was inactive.

With `CC/C=C\C[C@H]1C(=O)C=C[C@@H]1CCCCCCCC(=O)O`, the inhibition entry in the data set on HEK293 is “Active”.

`COc1ccc(-c2cc(=O)c3c(O)c(OC)c(OC)cc3o2)cc1`: the outcome in [1] was inactive.

Take `COc1ccc([C@@H]2CC(=O)c3c(cc(O)c(OC)c3O)O2)cc1O`: the outcome in data set [1] was inactive.

With `COc1ccc(-c2oc3cc(O)c(OC)c(O)c3c(=O)c2O)cc1`, the result in [1] was inactive.

Turning to `CC/C=C\CC1C(=O)C=C/C1=C\CCCCCCC(=O)O` (stereo not drawn), the inhibition entry in the data set on HEK293 is “Active”.

Consider `COc1ccc(-c2cc(=O)c3c(O)c(OC)c(O)cc3o2)cc1`, for which the result in [1] was inactive.

In the case of `COc1ccc(-c2cc(=O)c3c(O)cc(O)cc3o2)cc1`, in [1], the result was inactive.

As for `COc1ccc([C@@H]2CC(=O)c3c(cc(OC)c(OC)c3O)O2)cc1OC`, in data set [1], the outcome was inactive.

Regarding `COc1ccc(-c2oc3cc(O)cc(O)c3c(=O)c2O)cc1`, the result in data set [1] was inactive.

For the compound `COc1ccc(-c2cc(=O)c3c(OC)c(OC)c(OC)cc3o2)cc1`, the result in data set [1] was inactive.

Turning to `CC/C=C\C=C1/C(=O)C=C[C@@H]1CCCCCCCC(=O)O`, the inhibition result with HEK293 was “Active”.

Take `O=C1C[C@@H](c2ccc(O)cc2)Oc2cc(O)cc(O)c21`: the outcome in data set [1] was inactive.

For the compound `COc1cc(O)c2c(=O)c(O)c(-c3ccc(OC)c(O)c3)oc2c1`, the result in [1] was inactive.

In the case of `CC/C=C\C=C1\C(=O)C=C[C@@H]1CCCCCCCC(=O)O`, the result in data set [2], in [8] and in [9] was Active. For the same compound, the result (in data set [3]; with VSMC [5]) was inactive. Further, the negative-log IC50 (pIC50) in data set [4] is 5.16. The Activity result in data set [6] is “Non-toxic”; in data set [7] it was “Dose-dependent effect”. Besides, the fold change (FC) in data set [10] turned out to be 2. In the data set on VSMC [11], the inhibition entry was “Active”.

In the case of `O=c1c(O)c(-c2ccc(O)cc2)oc2cc(O)cc(O)c12`, in data set [1], the result was inactive.

With `CCCCC/C=C/C=C1/C(=O)C=C[C@@H]1C/C=C\CCCC(=O)O`, in [12], the Activity entry is “Dose-dependent effect”.
